Blank lines part the entries; values can stand above or below the compound they belong to.
Tests used:
[1] = molecular target: T1, Aldo-keto reductase family 1 member B1 (Rattus norvegicus, UniProt P07943); assay: Inhibition of aldose reductase from rat lens. Value ranges from 300 - 2000
In short: (§1)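 Rat lens aldose reductase was the 40% ammonium sulfate supernatant. Assay at 30 °C in 0.1 M phosphate, pH 6.2, with 0.104 mM NADPH and 10 mM DL-glyceraldehyde, following NADPH decrease at 340 nm over 3.0 min. At least four inhibitor concentrations, three or more determinations each.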

[2] = molecular target: T1, Aldo-keto reductase family 1 member B1; assay: Inhibition of aldose reductase from rat lens. Value ranges from 7 - 130; in short: as §1
[3] = molecular target: T1, Aldo-keto reductase family 1 member B1; assay: Inhibition of aldose reductase from rat lens. Value ranges from 1.5 - 16; in short: as §1
[4] = molecular target: T1, Aldo-keto reductase family 1 member B1; assay: Inhibition of aldose reductase from rat lens. Value ranges from 0.3 - 2.3; in short: as §1
[5] = molecular target: T1, Aldo-keto reductase family 1 member B1; assay: Inhibition of aldose reductase from rat lens. Value ranges from 50 - 650; in short: as §1
[6] = molecular target: T1, Aldo-keto reductase family 1 member B1; assay: Inhibition of aldose reductase from rat lens. Value ranges from 9 - 69; in short: as §1
[7] = molecular target: Aldo-keto reductase family 1 member B1 (Rattus norvegicus) (UniProt P07943); assay: Compound was evaluated at 100 uM for the ability to inhibit partially purified aldose reductase obtained from rat lens
In short: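 Enzyme: 40%-saturation ammonium sulfate supernatant from homogenized rat lenses, diluted so the control rate was about 0.0100 absorbance/min. Reaction at 30 °C in 0.1 M phosphate, pH 6.2, with 0.104 mM NADPH and 10 mM DL-glyceraldehyde, started by substrate. NADPH loss was read at 340 nm for 3.0 min after a 1.0 min lag. Percent inhibition at 100 µM was taken against the substrate-only control.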

[8] = molecular target: T1, Aldo-keto reductase family 1 member B1; assay: Inhibition of aldose reductase from rat lens. Value ranges from 1.0 - 34; in short: as §1
[9] = molecular target: T1, Aldo-keto reductase family 1 member B1; assay: Inhibition of aldose reductase from rat lens. Value ranges from 0.15 - 3.3; in short: as §1
[10] = molecular target: T1, Aldo-keto reductase family 1 member B1; assay: Inhibition of aldose reductase from rat lens. Value ranges from 0.5 - 16; in short: as §1
[11] = molecular target: T1, Aldo-keto reductase family 1 member B1; assay: Inhibition of aldose reductase from rat lens. Value ranges from 0.1 - 7; in short: as §1
[12] = molecular target: T1, Aldo-keto reductase family 1 member B1; assay: Inhibition of aldose reductase from rat lens. Value ranges from 110 - 430; in short: as §1
[13] = molecular target: T1, Aldo-keto reductase family 1 member B1; assay: Inhibition of aldose reductase from rat lens. Value ranges from 6 - 14; in short: as §1
[14] = molecular target: T1, Aldo-keto reductase family 1 member B1; assay: Inhibition of aldose reductase from rat lens. Value ranges from 5 - 97; in short: as §1
[15] = molecular target: T1, Aldo-keto reductase family 1 member B1; assay: Inhibition of aldose reductase from rat lens. Value ranges from 8.5 - 410; in short: as §1
[16] = molecular target: T1, Aldo-keto reductase family 1 member B1; assay: Inhibition of aldose reductase from rat lens. Value ranges from 3 - 300; in short: as §1
[17] = molecular target: T1, Aldo-keto reductase family 1 member B1; assay: Inhibition of aldose reductase from rat lens. Value ranges from 16 - 360; in short: as §1
[18] = molecular target: T1, Aldo-keto reductase family 1 member B1; assay: Inhibition of aldose reductase from rat lens. Value ranges from 17 - 720; in short: as §1
[19] = molecular target: T1, Aldo-keto reductase family 1 member B1; assay: Inhibition of aldose reductase from rat lens. Value ranges from 280 - 490; in short: as §1
[20] = molecular target: T1, Aldo-keto reductase family 1 member B1; assay: Inhibition of aldose reductase from rat lens. Value ranges from 0.6 - 47; in short: as §1
[21] = molecular target: T1, Aldo-keto reductase family 1 member B1; assay: Inhibition of aldose reductase from rat lens. Value ranges from 25-64; in short: as §1
[22] = molecular target: T1, Aldo-keto reductase family 1 member B1; assay: Inhibition of aldose reductase from rat lens. Value ranges from 20 - 160; in short: as §1
[23] = molecular target: T1, Aldo-keto reductase family 1 member B1; assay: Inhibition of aldose reductase from rat lens. Value ranges from 7 - 33; in short: as §1
[24] = molecular target: T1, Aldo-keto reductase family 1 member B1; assay: Inhibition of aldose reductase from rat lens. Value ranges from 10 - 42; in short: as §1
[25] = molecular target: T1, Aldo-keto reductase family 1 member B1; assay: Inhibition of aldose reductase from rat lens. Value ranges from 35-160; in short: as §1
[26] = molecular target: T1, Aldo-keto reductase family 1 member B1; assay: Inhibition of aldose reductase from rat lens. Value ranges from 10 - 520; in short: as §1
[27] = molecular target: T1, Aldo-keto reductase family 1 member B1; assay: Inhibition of aldose reductase from rat lens. Value ranges from 10 - 1300; in short: as §1
[28] = molecular target: T1, Aldo-keto reductase family 1 member B1; assay: Inhibition of aldose reductase from rat lens. Value ranges from 300 - 1100; in short: as §1
[29] = molecular target: T1, Aldo-keto reductase family 1 member B1; assay: Inhibition of aldose reductase from rat lens. Value ranges from 140 - 580; in short: as §1
[30] = molecular target: T1, Aldo-keto reductase family 1 member B1; assay: Inhibition of aldose reductase from rat lens. Value ranges from 4.9 - 23; in short: as §1
[31] = molecular target: T1, Aldo-keto reductase family 1 member B1; assay: Inhibition of aldose reductase from rat lens. Value ranges from 0.02 -0.64; in short: as §1
[32] = molecular target: T1, Aldo-keto reductase family 1 member B1; assay: Inhibition of aldose reductase from rat lens. Value ranges from 40 - 680; in short: as §1
[33] = molecular target: T1, Aldo-keto reductase family 1 member B1; assay: Inhibition of aldose reductase from rat lens. Value ranges from 32 - 110; in short: as §1
[34] = molecular target: T1, Aldo-keto reductase family 1 member B1; assay: Inhibition of aldose reductase from rat lens. Value ranges from 10 - 130; in short: as §1

- IC50 [1]: 950 µM
SMILES: COc1ccc(N(C(C)=O)C(C)C(=O)O)cc1 (stereo not drawn)

- IC50 [2]: 80 µM
SMILES: COc1ccc(N(CC(=O)O)C(C)=O)cc1

- IC50 [3]: 5 µM
SMILES: O=C(O)CN(C(=O)c1ccccc1)c1ccc(Cl)cc1

- IC50 [4]: 860 nM
SMILES: O=C(O)CN(C(=O)c1ccccc1)c1cccc([N+](=O)[O-])c1

- IC50 [5]: 230 µM
SMILES: O=C(O)CN(C(=O)c1ccccc1)c1cccc2ccccc12

- IC50 [6]: 25 µM
SMILES: CC(=O)N(CC(=O)O)c1ccc(Cl)cc1

- inhibition [7]: 36%
SMILES: Nc1cccc(C(=O)NCC(=O)O)c1

- IC50 [8]: 5.8 µM
SMILES: O=C(O)CN(C(=O)c1cccc2ccccc12)c1ccccc1

- IC50 [9]: 670 nM
SMILES: O=C(O)CN1C(=O)c2cccc3cccc1c23

- IC50 [10]: 3 µM
SMILES: Cc1ccc(N(CC(=O)O)C(=O)c2ccccc2)cc1

- IC50 [11]: 960 nM
SMILES: COc1ccc(N(CC(=O)O)C(=O)c2ccccc2)cc1

- inhibition [7]: 14%
SMILES: CC(=O)N(CC(=O)O)c1ccccc1C

- IC50 [12]: 220 µM
SMILES: Cc1ccc(C(=O)NCC(=O)O)cc1

- inhibition [7]: 14%
SMILES: CC(NC(=O)c1ccccc1)C(=O)O (stereo not drawn)

- inhibition [7]: 32%
SMILES: O=C(O)CNC(=O)c1cccc([N+](=O)[O-])c1

- inhibition [7]: 16%
SMILES: Nc1ccccc1C(=O)NCC(=O)O

- IC50 [13]: 9.5 µM
SMILES: O=C(O)CN(C(=O)c1ccccc1)c1ccccc1

- IC50 [14]: 21 µM
SMILES: CC(=O)N(CC(=O)O)c1ccccc1

- inhibition [7]: 22%
SMILES: Nc1ccc(C(=O)NCC(=O)O)cc1

- IC50 [15]: 65 µM
SMILES: O=C(O)Cn1c(=O)c2ccccc2c(=O)c2ccccc21

- IC50 [16]: 31 µM
SMILES: O=C(O)CNC(=O)c1ccccc1Cl

- IC50 [17]: 128 µM
SMILES: CC(=O)N(c1ccc(C)cc1)C(C)C(=O)O (stereo not drawn)

- inhibition [7]: 38%
SMILES: COc1ccc(C(=O)NC(C)C(=O)O)cc1 (stereo not drawn)

- IC50 [18]: 110 µM
SMILES: CC(=O)N(c1ccc(Cl)cc1)C(C)C(=O)O (stereo not drawn)

- IC50 [19]: 330 µM
SMILES: O=C(O)CNC(=O)c1ccccc1 [HIPPURIC ACID]

- IC50 [20]: 5.8 µM
SMILES: CC(=O)N(CC(=O)O)c1ccc([N+](=O)[O-])cc1

- IC50 [21]: 40 µM
SMILES: O=C(O)CNC(=O)c1ccc2ccccc2c1

- IC50 [22]: 55 µM
SMILES: CC(=O)N(CC(=O)O)c1ccc(N)cc1

- IC50 [23]: 15 µM
SMILES: CC(=O)N(CC(=O)O)c1ccc(C)cc1

- IC50 [24]: 27 µM
SMILES: CC(=O)N(CC(=O)O)c1cccc([N+](=O)[O-])c1

- IC50 [25]: 71 µM
SMILES: COc1ccc(C(=O)NCC(=O)O)cc1

- inhibition [7]: 10%
SMILES: CC(=O)N(CC(=O)O)c1cccc(C)c1

- IC50 [26]: 79 µM
SMILES: O=C(O)CN1C(=O)c2ccccc2CCc2ccccc21

- IC50 [27]: 200 µM
SMILES: CC(=O)N(c1ccccc1)C(C)C(=O)O (stereo not drawn)

- IC50 [28]: 550 µM
SMILES: O=C(O)CNC(=O)c1ccc(Cl)cc1 [4-CHLOROHIPPURIC ACID]

- IC50 [29]: 280 µM
SMILES: O=C(O)CNC(=O)c1ccc([N+](=O)[O-])cc1

- IC50 [30]: 10.7 µM
SMILES: O=C(O)Cn1c(=O)c2ccccc2c2ccccc21

- IC50 [31]: 130 nM
SMILES: O=C(O)CN(C(=O)c1cccc([N+](=O)[O-])c1)c1ccc([N+](=O)[O-])cc1

- IC50 [32]: 220 µM
SMILES: O=C(O)CN(C(=O)c1ccccc1)c1ccc2ccccc2c1

- inhibition [7]: 19%
SMILES: Cc1ccc(C(=O)NC(C)C(=O)O)cc1 (stereo not drawn)

- IC50 [33]: 58 µM
SMILES: O=C(O)CNC(=O)c1ccccc1[N+](=O)[O-]

- IC50 [34]: 34 µM
SMILES: CC(=O)N(CC(=O)O)c1ccc(O)cc1

- inhibition [7]: 20%
SMILES: CC(=O)N(CC(=O)O)c1cccc2ccccc12

Source: ChEMBL document CHEMBL1124660, “Synthesis and in vitro aldose reductase inhibitory activity of compounds containing an N-acylglycine moiety” (J Med Chem, 1989)
